Ki, Ratio Ki and Activity data for four compounds are collected here from ChEMBL document CHEMBL1142938 (J Med Chem, 2007).

As usually defined, the Ki is the dissociation constant of the complex between target and ligand, obtained from inhibition or displacement.

One test concerns the target T1, Adenosine receptor A1 (Homo sapiens, UniProt P30542).
T1 sequence (P30542 whole entry): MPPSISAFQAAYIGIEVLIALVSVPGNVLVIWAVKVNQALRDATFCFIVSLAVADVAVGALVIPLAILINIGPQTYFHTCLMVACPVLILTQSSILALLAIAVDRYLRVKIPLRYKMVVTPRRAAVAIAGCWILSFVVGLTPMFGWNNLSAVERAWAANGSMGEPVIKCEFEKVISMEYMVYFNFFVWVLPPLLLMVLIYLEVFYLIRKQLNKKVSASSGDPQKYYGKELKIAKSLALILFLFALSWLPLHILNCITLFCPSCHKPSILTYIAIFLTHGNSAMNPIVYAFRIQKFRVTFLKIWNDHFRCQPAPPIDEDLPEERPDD
Description: Displacement of [3H]CCPA from human recombinant adenosine A1 receptor expressed in CHO cells. It is filed as cell-based. For orientation: Displacement assays read how much labelled ligand stays bound in the presence of the test substance.

For test [1], the target named is Adenosine receptors; A2a & A3 (Homo sapiens) (UniProt P0DMS8+P29274). The test is described as follows: Selectivity for human adenosine A3 receptor over human adenosine A2A receptor. In kind it is protein assay.
The target in test [2] is T2, Adenosine receptor A3 (Homo sapiens) (UniProt P0DMS8).
T2 sequence (whole entry): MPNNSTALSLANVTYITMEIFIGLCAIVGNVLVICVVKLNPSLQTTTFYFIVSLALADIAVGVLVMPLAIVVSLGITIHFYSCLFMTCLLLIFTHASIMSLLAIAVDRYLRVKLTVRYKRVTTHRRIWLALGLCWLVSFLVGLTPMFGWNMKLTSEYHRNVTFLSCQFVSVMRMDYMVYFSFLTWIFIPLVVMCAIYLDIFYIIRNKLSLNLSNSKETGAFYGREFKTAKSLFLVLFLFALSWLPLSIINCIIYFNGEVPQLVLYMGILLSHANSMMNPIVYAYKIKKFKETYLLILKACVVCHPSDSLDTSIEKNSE
Description: Activity at human adenosine A3 receptor assessed as inhibition of forskolin-stimulated cAMP production in CHO cells. It is filed as functional, cell-based. Set-up: concentration or dose not given beside the values.

The target in a further test is T3, Adenosine receptor A3 (Homo sapiens, UniProt P0DMS8).
T3 sequence (P0DMS8 whole entry): T2 sequence (whole entry)
Description: Displacement of [3H]NECA from human recombinant adenosine A3 receptor expressed in CHO cells. It is filed as cell-based. The procedure, abridged: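 [3H]NECA used at 10 nM as radioligand in competition experiments, stably transfected CHO cells. Nonspecific binding defined with 1 mM theophylline. Ki from nonlinear curve fitting.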

The target in a further test is Adenosine receptor A2a (Homo sapiens, UniProt P29274). Description: Displacement of [3H]NECA from human recombinant adenosine A2A receptor expressed in CHO cells. In kind it is cell-based. The method in brief:
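Competition binding with [3H]NECA at 30 nM on stably transfected CHO cells. Nonspecific binding defined with 1 mM theophylline. Dissociation constants (Ki) obtained by nonlinear curve fitting.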

The target in test [3] is Adenosine receptors; A1 & A3 (Homo sapiens) (UniProt P30542+P0DMS8). The test is described as follows: Selectivity for human adenosine A3 receptor over human adenosine A1 receptor. In kind it is protein assay.

Chain of Adenosine receptor A2a (P29274 whole entry): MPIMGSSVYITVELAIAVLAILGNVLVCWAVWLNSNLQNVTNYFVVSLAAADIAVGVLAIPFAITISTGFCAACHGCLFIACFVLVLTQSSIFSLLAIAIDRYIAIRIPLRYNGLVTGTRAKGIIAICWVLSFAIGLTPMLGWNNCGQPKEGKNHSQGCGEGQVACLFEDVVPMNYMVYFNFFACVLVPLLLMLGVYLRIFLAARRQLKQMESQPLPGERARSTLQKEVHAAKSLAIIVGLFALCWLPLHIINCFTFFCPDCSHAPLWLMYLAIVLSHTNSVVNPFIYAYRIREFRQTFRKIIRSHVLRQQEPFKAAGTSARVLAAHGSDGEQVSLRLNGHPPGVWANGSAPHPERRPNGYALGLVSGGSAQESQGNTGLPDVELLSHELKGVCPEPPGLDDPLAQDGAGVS

In the case of `CNC(=O)[C@H]1O[C@@H](n2cnc3c(NOC)nc(C#Cc4ccccn4)nc32)[C@H](O)[C@@H]1O`, the values for the inhibition constant Ki on Adenosine receptor A1, on Adenosine receptor A3 and at Adenosine receptor A2a were 3990 nM, 1.1 nM and 18000 nM, respectively. Also, the results for the Ratio Ki in test [1] and in test [3] were 16400 and 3600, respectively. Moreover, the Activity in test [2] was determined as 34%.
Turning to `CONc1nc(C#Cc2ccc(C(C)=O)cc2)nc2c1ncn2[C@@H]1O[C@H](CO)[C@@H](O)[C@H]1O`, the Ki at Adenosine receptor A1 is 1280 nM; on Adenosine receptor A3, 3 nM; at Adenosine receptor A2a it was 2680 nM. The Ratio Ki in test [1] worked out at 893; in test [3], 427. Moreover, in test [2], the Activity stood at 81%.
For the compound `CNC(=O)[C@H]1O[C@@H](n2cnc3c(NOC)nc(C#Cc4ccccc4)nc32)[C@H](O)[C@@H]1O`, the Ki turned out to be 9140 nM on Adenosine receptor A1, 1.9 nM on Adenosine receptor A3 and 16300 nM at Adenosine receptor A2a. The figures for the Ratio Ki in test [1] and in test [3] were 8600 and 4800, respectively. In addition, the Activity in test [2] was determined as 38%.
On to `CONc1nc(C#Cc2ccccn2)nc2c1ncn2[C@@H]1O[C@H](CO)[C@@H](O)[C@H]1O`, for which the inhibition constant (Ki) turned out to be 437 nM on Adenosine receptor A1, 2.3 nM at Adenosine receptor A3 and 2960 nM at Adenosine receptor A2a. Also, the results for the Ratio Ki in test [1] and in test [3] were 1300 and 190, respectively. Also, in test [2], the Activity came to 94%.
